61 molecules from ChEMBL document CHEMBL1131198, “From micromolar to nanomolar affinity: a systematic approach to identify the binding site of CGRP at the human calcitonin gene-related peptide 1 receptor” (J Med Chem, 1998) can be followed below.

Numbered stars: 1 amine (or outer) side, 2 acyl side, 3 side chain; on linkers, the order of the positions; unused ones are H or OH. Square brackets hold non-standard residues; d marks the D form. Peptide text beside a SMILES is read from it. X1 = O=C(C1(c2ccccc2)CC1CN[*:1])[*:2]; Hyp = O=C(O)[C@@H]1C[C@@H](O)CN1; X2 = O=C(C1CC1CN[*:1])[*:2]; Aib = CC(C)(N)C(=O)O

In this assay the target is Calcitonin gene-related peptide type 1 receptor (Homo sapiens, UniProt O60894+Q16602). As to the kind of experiment: CGRP1 receptor affinity on human neuroblastoma cells SK-N-MC, which selectively express the human CGRP1 receptor. The essentials:
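SK-N-MC membranes (cells grown in DMEM, detached with PBS/0.02% EDTA, homogenized, pellet in Tris buffer pH 7.40 with 1% BSA, 0.1% bacitracin, stored -80 °C) diluted 1:10 in assay buffer (50 mM Tris, 150 mM NaCl, 5 mM MgCl2, 1 mM EDTA, pH 7.40).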

Sequence of Calcitonin gene-related peptide type 1 receptor (Q16602 whole entry, one chain of several): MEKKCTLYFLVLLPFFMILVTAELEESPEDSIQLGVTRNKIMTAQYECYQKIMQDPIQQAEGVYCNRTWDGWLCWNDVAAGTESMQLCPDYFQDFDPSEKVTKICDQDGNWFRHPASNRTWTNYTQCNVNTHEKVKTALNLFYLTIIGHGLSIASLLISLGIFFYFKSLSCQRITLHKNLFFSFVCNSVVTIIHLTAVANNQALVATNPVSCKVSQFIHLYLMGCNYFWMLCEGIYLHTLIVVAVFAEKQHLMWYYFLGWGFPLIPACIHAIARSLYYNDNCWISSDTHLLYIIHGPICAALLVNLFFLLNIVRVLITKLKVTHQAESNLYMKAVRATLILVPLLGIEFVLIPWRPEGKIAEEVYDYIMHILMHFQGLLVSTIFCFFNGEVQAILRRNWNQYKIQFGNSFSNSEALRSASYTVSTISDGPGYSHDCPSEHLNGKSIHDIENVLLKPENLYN

Usually IC50 stands for the concentration at which inhibition is half-maximal. For the molecule H-FVPTNVGSEAF-OH, the concentration for half-maximal inhibition (IC50) came to 3 µM. In the case of H-NFVPRSKISPEAF-OH it was 10 µM; in that of H-YVPTDVGSEAF-OH, 5 µM; in that of H-YVPTNVGSHAF-OH, 4.28 µM. On to H-YVPTLVGSEAF-OH, for which the half-maximal inhibitory concentration (IC50) was determined as 7 µM. As for H-YVPTNVGSKAF-OH, the concentration for half-maximal inhibition (IC50) turned out to be 6.5 µM. Consider H-YFPTNVGSEAF-OH, for which the IC50 worked out at 14 µM. With H-YVPSNVGSEAF-OH, the 50% inhibitory concentration (IC50) is greater than 100 µM. In the case of H-YVFTNVGSEAF-OH it was 45 µM; in that of H-YVPTNVGSFAF-OH, 4.79 µM; in that of Ac-VPTDVGAFAF-OH, 0.3 µM.

As for H-YVPTNVGSEGF-OH, the IC50 came to 51 µM. Regarding H-YPTNVGSEAF-OH, the IC50 is 24 µM.

For the molecule Ac-PTDVGAFAF-OH, the IC50 worked out at 0.49 µM.

For `CC(C)[C@H](NC(=O)[C@H](CC(=O)O)NC(=O)[C@@H](NC(=O)[C@@H]1CCCN1C(=O)[C@@H](NC(=O)[C@@H](N)Cc1ccccc1)C(C)C)[C@@H](C)O)C(=O)NCC(=O)NCC1CC1(C(=O)N[C@@H](Cc1ccccc1)C(=O)N[C@@H](C)C(=O)N[C@@H](Cc1ccccc1)C(=O)O)c1ccccc1` (stereo partly specified) (H-FVPTDVG[X1]FAF-OH), the IC50 is greater than 3 µM. H-YVPTNVGSAAF-OH: the IC50 was greater than 10 µM. The same measure for H-FPPTNVGSEAF-OH: 3.4 µM; for `CC(C)[C@H](NC(=O)[C@H](CC(N)=O)NC(=O)[C@@H](NC(=O)[C@@H]1CCCN1C(=O)[C@@H](NC(=O)[C@H](N)Cc1ccc(O)cc1)C(C)C)[C@@H](C)O)C(=O)NCC(=O)N[C@@H](CO)C(=O)N[C@@H](CCC(=O)O)C(=O)N[C@@H](C)C(=O)N[C@@H](Cc1ccccc1)C(=O)O`: 80 µM; for H-NVAPRSKISPEAF-OH: 10 µM.

Turning to H-YVPTNVGSQAF-OH, the 50% inhibitory concentration (IC50) was 6.9 µM. As to `CC(C)[C@H](NC(=O)[C@H](CC(N)=O)NC(=O)[C@@H](NC(=O)[C@@H]1CCCN1C(=O)[C@@H](NC(=O)[C@@H](N)Cc1ccc(O)cc1)C(C)C)[C@@H](C)O)C(=O)NCC(=O)N[C@@H](CO)C(=O)N[C@@H](CCC(=O)O)C(=O)N[C@H](C)C(=O)N[C@@H](Cc1ccccc1)C(=O)O`, the IC50 was greater than 100 µM. For H-FVPTDVGSEAF-OH, the concentration for half-maximal inhibition (IC50) was greater than 3 µM. In the case of `CC(C)[C@H](NC(=O)[C@@H](CC(N)=O)NC(=O)[C@@H](NC(=O)[C@@H]1CCCN1C(=O)[C@@H](NC(=O)[C@@H](N)Cc1ccc(O)cc1)C(C)C)[C@@H](C)O)C(=O)NCC(=O)N[C@@H](CO)C(=O)N[C@@H](CCC(=O)O)C(=O)N[C@@H](C)C(=O)N[C@@H](Cc1ccccc1)C(=O)O`, the concentration for half-maximal inhibition (IC50) was greater than 100 µM. For the molecule H-YVPTNVGSLAF-OH, the half-maximal inhibitory concentration (IC50) was 8.55 µM. On to H-VPTDVGAFAF-OH, for which the IC50 was 0.2 µM. Consider H-AVPTNVGSEAF-OH, for which the IC50 is 24 µM. The same measure for H-FVPPNVGSEAF-OH: greater than 10 µM; for H-FVPTDVGPEAF-OH: 0.47 µM; for `CC(C)[C@H](NC(=O)[C@H](CC(=O)O)NC(=O)[C@@H](NC(=O)[C@@H]1CCCN1C(=O)[C@@H](NC(=O)[C@@H](N)Cc1ccccc1)C(C)C)[C@@H](C)O)C(=O)NCC(=O)NC(C)(C)C(=O)N[C@@H](Cc1ccccc1)C(=O)N[C@@H](C)C(=O)N[C@@H](Cc1ccccc1)C(=O)O` (H-FVPTDVG[Aib]FAF-OH): 0.17 µM. As for H-YAPTNVGSEAF-OH, the IC50 was 8 µM. Turning to H-FVPTNVGPEAF-OH, the half-inhibitory concentration (IC50) stood at 0.28 µM. On to `CC(C)[C@H](NC(=O)[C@H](CC(=O)O)NC(=O)[C@@H](NC(=O)[C@@H]1CCCN1C(=O)[C@@H](NC(=O)[C@@H](N)Cc1ccccc1)C(C)C)[C@@H](C)O)C(=O)NCC(=O)N1C[C@H](O)C[C@H]1C(=O)N[C@@H](Cc1ccccc1)C(=O)N[C@@H](C)C(=O)N[C@@H](Cc1ccccc1)C(=O)O`, for which the IC50 was 0.62 µM. Consider `CC(C)[C@H](NC(=O)[C@H](CC(=O)O)NC(=O)[C@@H](NC(=O)[C@@H]1CCCN1C(=O)[C@@H](NC(=O)[C@@H](N)Cc1ccccc1)C(C)C)[C@@H](C)O)C(=O)NCC(=O)N1CCC[C@H]1C(=O)N[C@@H](Cc1ccccc1)C(=O)N[C@@H](C)C(=O)N[C@@H](Cc1ccccc1)C(=O)O`, for which the IC50 came to 0.029 µM. Turning to H-FVPTPVGSEAF-OH, the IC50 turned out to be 4.5 µM. Take `CC(C)[C@H](NC(=O)[C@H](CC(N)=O)NC(=O)[C@@H](NC(=O)[C@@H]1CCCN1C(=O)[C@@H](NC(=O)[C@@H](N)Cc1ccc(O)cc1)C(C)C)[C@@H](C)O)C(=O)NCC(=O)N[C@H](CO)C(=O)N[C@@H](CCC(=O)O)C(=O)N[C@@H](C)C(=O)N[C@@H](Cc1ccccc1)C(=O)O`: the IC50 is greater than 100 µM. For H-YVPTAVGSEAF-OH, the IC50 was greater than 100 µM. As for H-YTNVGSEAF-OH, the half-maximal inhibitory concentration (IC50) amounted to 18 µM. For the molecule H-YVPTNVGAEAF-OH, the concentration for half-maximal inhibition (IC50) was determined as 4 µM. Turning to H-NVAPTNVGSQGY-OH, the concentration for half-maximal inhibition (IC50) came out at 10 µM. On to H-NVAPTNVGSEAF-OH, for which the 50% inhibitory concentration (IC50) came to 10 µM. Consider H-FVPTNVPSEAF-OH, for which the IC50 was greater than 10 µM. In the case of H-FVPTDVGAHAF-OH, the IC50 was 0.36 µM.

Consider Ac-FVPTDVGAFAF-OH, for which the IC50 is 0.205 µM. Turning to `CC(C)[C@H](NC(=O)[C@H](CC(N)=O)NC(=O)[C@@H](NC(=O)[C@@H]1CCCN1C(=O)[C@@H](NC(=O)[C@@H](N)Cc1ccc(O)cc1)C(C)C)[C@@H](C)O)C(=O)NCC(=O)N[C@@H](CO)C(=O)N[C@@H](CCC(=O)O)C(=O)N[C@@H](C)C(=O)N[C@@H](Cc1ccccc1)C(=O)O`, the IC50 is 3 µM. On to H-ILSSTNVGSEAF-OH, for which the IC50 stood at 10 µM. For the molecule H-FVPTNVGSKAF-OH, the half-maximal inhibitory concentration (IC50) came to 2.7 µM. Regarding H-YVPTFVGSEAF-OH, the 50% inhibitory concentration (IC50) was 70 µM.

As for H-PTDVGAFAF-OH, the concentration for half-maximal inhibition (IC50) is 0.22 µM.

In the case of `CC(C)[C@H](NC(=O)[C@H](CC(=O)O)NC(=O)[C@@H](NC(=O)[C@@H]1CCCN1C(=O)[C@@H](NC(=O)[C@@H](N)Cc1ccccc1)C(C)C)[C@@H](C)O)C(=O)NCC(=O)NCC1CC1C(=O)N[C@@H](Cc1ccccc1)C(=O)N[C@@H](C)C(=O)N[C@@H](Cc1ccccc1)C(=O)O` (stereo partly specified) (H-FVPTDVG[X2]FAF-OH), the half-inhibitory concentration (IC50) was greater than 3 µM. For H-YVPTQVGSEAF-OH, the half-inhibitory concentration (IC50) is 95 µM. `CC(C)[C@H](NC(=O)[C@H](CC(=O)O)NC(=O)[C@@H](NC(=O)[C@@H]1CCCN1C(=O)[C@@H](NC(=O)[C@@H](N)Cc1ccccc1)C(C)C)[C@@H](C)O)C(=O)NCC(=O)N1CCCC[C@H]1C(=O)N[C@@H](Cc1ccccc1)C(=O)N[C@@H](C)C(=O)N[C@@H](Cc1ccccc1)C(=O)O`: the IC50 was found to be 0.91 µM. As to H-NFVPRSKISPQGY-OH, the IC50 is 10 µM. Consider H-FVPTDVGAFAF-OH, for which the IC50 is 0.159 µM. In the case of H-FVPTNVGSEPF-OH it was greater than 10 µM; in that of Ac-FVPTNVGSEAF-OH, 4.5 µM.

As for H-NFVPTNVGSQGY-OH, the IC50 is 10 µM. As to H-NFVPTNVGSNTY-OH, the IC50 turned out to be 10 µM. Take H-FVPTNVGSPAF-OH: the IC50 was greater than 10 µM. H-FVPTNPGSEAF-OH: the IC50 was greater than 10 µM. The same measure for H-YVPTNVGSEAY-OH: 32 µM; for `CC(C)[C@H](NC(=O)[C@H](CC(N)=O)NC(=O)[C@@H](NC(=O)[C@@H]1C[C@@H](O)CN1C(=O)[C@@H](NC(=O)[C@@H](N)Cc1ccc(O)cc1)C(C)C)[C@@H](C)O)C(=O)NCC(=O)N[C@@H](CO)C(=O)N[C@@H](CCC(=O)O)C(=O)N[C@@H](C)C(=O)N[C@@H](Cc1ccccc1)C(=O)O` (H-YV[Hyp]TNVGSEAF-OH): 9 µM.
